ChEMBL document CHEMBL4138193, “Novel indole and triazole based hybrid molecules exhibit potent anti-adipogenic and antidyslipidemic activity by activating Wnt3a/β-catenin pathway” (Eur J Med Chem, 2018)
Active and inactive are the calls of the source. The calls are words filed in the database; no cut-off is given here.

Experiments:
Syrian golden hamster [1] = test: Induction of reverse cholestrol transport in high fat diet-induced dyslipidemia Syrian Golden hamster model assessed as reduction in weight gain at 100 mg/kg, po administered for 1 week; type: functional, organism-based; details: Mesocricetus auratus
Outline: (§1)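 Male Syrian Golden hamsters on 45% kCal HFD, dosed 100 mg/kg p.o. in 0.5% NaCMC for one week, 4 per group. Food intake and body weight recorded daily. At the end, animals were saline-perfused and liver and eWAT were excised and weighed. Paraffin sections stained with H&E and imaged at 20x.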

Syrian golden hamster [2] = test: Induction of reverse cholestrol transport in high fat diet-induced dyslipidemia Syrian Golden hamster model assessed as increase in PPARalpha mRNA expression in liver at 100 mg/kg, po administered for 1 week by qRT-PCR analysis; type: functional, organism-based; details: Mesocricetus auratus
Mus musculus [3] = organism: Mus musculus; test: Activation of Wnt3a/beta-catenin in mouse 3T3L1 cells assessed as down-regulation of CDK2 expression at 20 uM after 16 to 24 hrs by Western blot analysis; type: cell-based
Outline: (§2)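 3T3-L1 cells given MDI differentiation media (0.5 mM IBMX, 5 µg/ml insulin, 250 nM dexamethasone) with or without 20 µM compound. Proteins isolated at 16 and 24 h and probed by Western blot for CDK2, CDK4, CDK6, cyclin D1 and D3. Densitometry normalized to actin, n=3, mean ± SD, Student t test.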

Syrian golden hamster [4] = test: Induction of reverse cholestrol transport in high fat diet-induced dyslipidemia Syrian Golden hamster model assessed as increase in ABCG8 mRNA expression in eWAT at 100 mg/kg, po administered for 1 week by qRT-PCR analysis; type: functional, organism-based; details: Mesocricetus auratus
3T3-L1 [5] = test: Cell cycle arrest in mouse 3T3L1 cells assessed as reduction in accumulation at S phase at 10 to 20 uM after 24 hrs by propidium iodide-staining based flow cytometry; type: functional
Outline: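 Confluent 3T3-L1 preadipocytes given differentiation medium (0.5 mM IBMX, 5 µg/ml insulin, 250 nM dexamethasone) with 10 or 20 µM for 16 and 24 hr. Cells trypsinized, fixed in ice-cold 70% ethanol for 2 hr, stained with propidium iodide (40 µg/ml in RNase A buffer, 30 min, room temperature). Flow cytometry gave the fractions in G1, S and G2/M; three independent experiments.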

Syrian golden hamster [6] = test: Anti-dyslipidemic activity in high fat diet-induced dyslipidemia Syrian Golden hamster model assessed as decrease in serum AST levels at 100 mg/kg, po administered for 1 week followed by overnight fasting post last dose by clinical bio-analyzer analysis; type: functional, organism-based; details: Mesocricetus auratus
Outline: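 Male Syrian golden hamsters (8–10 wk, 100–120 g), 4 per group, given 45% kcal HFD for 4 days, then 100 mg/kg p.o. in 0.5% NaCMC daily for one week alongside HFD. Blood taken from retro-orbital plexus after overnight fast. TG, HDL, LDL, ALT, AST measured on a clinical bio-analyzer and NEFA by kit. Mean ± SEM, one-way ANOVA with Bonferroni.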

Syrian golden hamster [7] = test: Anti-adipogenic activity in high fat diet-induced dyslipidemia Syrian Golden hamster model assessed as decrease in PPARgamma levels in eWAT at 100 mg/kg, po administered for 1 week by Western blot analysis; type: functional, organism-based; details: Mesocricetus auratus
Outline: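 Male Syrian golden hamsters (8–10 wk, 100–120 g) fed 45% kcal HFD for 4 days, then dosed orally at 100 mg/kg in 0.5% NaCMC for one week, n=4 per group. Fenofibrate 100 mg/kg p.o. used as positive control. Epididymal WAT proteins Western blotted, three independent experiments.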

Mus musculus [8] = organism: Mus musculus; test: Activation of Wnt3a/beta-catenin in mouse 3T3L1 cells assessed as down-regulation of cyclinD3 expression at 20 uM after 16 to 24 hrs in presence of FH353 by Western blot analysis; type: cell-based
Outline: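 Confluent 3T3-L1 cells given differentiation media (IBMX/insulin/dexamethasone) with 20 µM compound, with or without the β-catenin/TCF inhibitor FH353 (10 µM). Proteins isolated at 16 and 24 h and Western blotted after SDS-PAGE and nitrocellulose transfer. Blocking in 5% milk/TBS-T, primary antibody overnight at 4 °C, chemiluminescent detection, β-actin control, three independent experiments.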

Mus musculus [9] = organism: Mus musculus; test: Activation of Wnt3a/beta-catenin in mouse 3T3L1 cells assessed as down-regulation of CDK6 expression at 20 uM after 16 to 24 hrs by Western blot analysis; type: cell-based; outline: as §2
Syrian golden hamster [10] = test: Induction of reverse cholestrol transport in high fat diet-induced dyslipidemia Syrian Golden hamster model assessed as reduction in eWAT to body weight ratio at 100 mg/kg, po administered for 1 week; type: functional, organism-based; details: Mesocricetus auratus; outline: as §1
Mus musculus [11] = organism: Mus musculus; test: Activation of Wnt3a/beta-catenin in differentiated mouse 3T3L1 cells assessed as upregulation of phosphorylated beta-catenin expression at 20 uM after 16 to 24 hrs by Western blot analysis
Outline: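 3T3-L1 preadipocytes grown to confluence in high-glucose DMEM/10% FBS, then given differentiation media (0.5 mM IBMX, 5 µg/ml insulin, 250 nM dexamethasone) with or without 20 µM compound. Protein isolated at set time points, lysed with protease/phosphatase inhibitors, BCA-quantified, resolved by 8–12% SDS-PAGE, immunoblotted with ECL detection. β-actin loading control, densitometry normalized to actin, n=3.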

3T3-L1 [12] = test: Anti-adipogenic activity in mouse 3T3L1 cells assessed as inhibition of adipogenesis after 20 mins by Oil Red O staining based assay; type: functional, cell-based; details: 3T3-L1, 20 min
Outline: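 3T3-L1 preadipocytes differentiated with compound at 0.1, 1, 3, 10, 30, 100 and 300 µM. Oil red O absorbance read at 492 nm, concentrations log-transformed and fitted by non-linear regression to give IC50. Two to three independent experiments, mean ± SEM.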

Syrian golden hamster [13] = test: Effect on serum HDL level in high fat diet-induced dyslipidemia Syrian Golden hamster model at 100 mg/kg, po administered for 1 week followed by overnight fasting post last dose by clinical bio-analyzer analysis; type: ADME, organism-based, Mesocricetus auratus; details: in vivo, 168 h
Outline: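 Male Syrian Golden hamsters (8-10 weeks, 100-120 g), 4 per group, given 45% kCal high fat diet for 4 days, then HFD plus oral dosing in 0.5% w/v NaCMC for one week. After an overnight fast, blood was taken from the retro-orbital plexus under anesthesia and serum was analysed on a clinical bio-analyzer. Mean ± SEM; one-way ANOVA with Bonferroni post-test.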

3T3-L1 [14] = test: Cytotoxicity against mouse 3T3L1 cells at 1 to 1000 uM after 24 hrs by MTT assay; type: cell-based; details: 3t3-l1, 24 h
Outline: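 3T3-L1 cells seeded at 1×10^4 per well and grown 24 hr, then exposed to 1–1000 µM for 24 hr. Medium was replaced with MTT medium ([…]) for 3 hr and the formazan dissolved in DMSO. Absorbance read at 570 nm; three independent experiments, mean ± SD.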

Mus musculus [15] = organism: Mus musculus; test: Activation of Wnt3a/beta-catenin in mouse 3T3L1 cells assessed as down-regulation of FAS expression at 20 uM after 2 to 6 days in presence of FH353 by Western blot analysis; type: cell-based
Mus musculus [16] = organism: Mus musculus; test: Activation of Wnt3a/beta-catenin in differentiated mouse 3T3L1 cells assessed as down-regulation of PPARgamma mRNA expression at 20 uM by qRT-PCR analysis
Outline: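 3T3-L1 cells differentiated with IBMX/dexamethasone/insulin media with or without 20 µM compound over the differentiation period. RNA extracted with TRIZOL, 500 ng reverse-transcribed to cDNA, then quantitative real-time PCR. Three independent experiments run in triplicate, mean ± SD, one-way ANOVA with Bonferroni posttest.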

Cc1ccc(S(=O)(=O)N(Cc2cn(Cc3cccc(F)c3F)nn2)Cc2cn(S(=O)(=O)c3ccc(C)cc3)c3ccccc23)cc1
Activity (Syrian golden hamster [1]): Active
Activity (Syrian golden hamster [2]): Active
Activity (Mus musculus [3]): Active
Activity (Syrian golden hamster [4]): Active
Activity (3T3-L1 [5]): inactive
Activity (Syrian golden hamster [6]): Active
Activity (Syrian golden hamster [7]): Active
Activity (Mus musculus [8]): inactive
Activity (Mus musculus [9]): Active
Activity (Syrian golden hamster [10]): Active
Activity (Mus musculus [11]): Active
IC50 (3T3-L1 [12]): 1700 nM
Activity (Syrian golden hamster [13]): Non-Toxic
Activity (3T3-L1 [14]): Non-Toxic
Activity (Mus musculus [15]): inactive
Activity (Mus musculus [16]): Active
